For 17 compounds, inhibition and IC50 results are on record in ChEMBL document CHEMBL2069216, “Discovery of novel 2-aminopyridine-3-carboxamides as c-Met kinase inhibitors” (Bioorg Med Chem, 2012).

The structures appear in SMILES notation. Active and inactive are the calls of the source. The rule behind the calls is not given here.

By inhibition is commonly meant the relative decrease from the control value, in per cent. The term IC50 denotes the concentration needed to halve the response being measured.

The target of assay [1] is T1, Hepatocyte growth factor receptor (Homo sapiens, UniProt P08581). Put plainly: Inhibition of c-Met at 1 uM incubated for 60 mins by spectrophotometry. The method, boiled down: (§1)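 Compounds in 1% DMSO; reaction started by adding purified kinase, 60 min at 37 °C. PY99 antibody, then HRP anti-mouse IgG; o-phenylenediamine/H2O2 read at 490 nm. Inhibition % = [1-(A490/A490 control)]×100; IC50 from inhibition curves.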

Assay [2] in a line: Antiproliferative activity against human EBC1 cells expressing elevated levels of constitutively active c-Met after 72 hrs by SRB assay. Particulars: EBC-1, 72 h. The format is functional, cell-based. Summed up:
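Cells seeded in 96-well plates, exposed the next day to a range of compound concentrations and cultured 72 h. Fixed with cold 10% TCA at 4 °C for 1 h, stained with 0.4% SRB in 1% acetic acid at room temperature, washed with 1% acetic acid, dye solubilized in 10 mM Tris base. OD read at 515 nm.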

Assay [3] addresses T1, Hepatocyte growth factor receptor. Description: Inhibition of c-Met incubated for 60 mins at spectrophotometry.
The target is the same in assay [4]. Put plainly: Inhibition of c-Met phosphorylation in human EBC1 cells incubated for 4 hrs by Western blot. It counts as cell-based. The method, boiled down:
(§2)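 EBC-1 cells grown to exponential phase and treated with compound for 4 h at 37 °C. Lysed in 1× SDS sample buffer, resolved on 10% SDS-PAGE, transferred to nitrocellulose. Probed for phospho-c-Met/c-Met, phospho-ERK1/2/ERK1/2, phospho-AKT/AKT and GAPDH, then HRP anti-rabbit or anti-mouse IgG.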

Assay [5] has the same target. Put plainly: Inhibition of c-Met-mediated ERK1/2 phosphorylation in human EBC1 cells at 0.1 to 10 uM incubated for 4 hrs by Western blot. The format is cell-based. Summed up:
as §2
(In western blotting, separated proteins are transferred to a membrane and probed.)

Assay [6] shares this target. Description: Inhibition of c-Met-mediated AKT phosphorylation in human EBC1 cells at 0.1 to 10 uM incubated for 4 hrs by Western blot. The format is cell-based. Summed up: as §2
For assay [7], the target named is Macrophage-stimulating protein receptor (Homo sapiens, UniProt Q04912). Description: Inhibition of Ron. The method, boiled down:
as §1

Assay [8] deals with T2, Tyrosine-protein kinase Mer (Homo sapiens, UniProt Q12866).
T2 sequence (Q12866 whole entry): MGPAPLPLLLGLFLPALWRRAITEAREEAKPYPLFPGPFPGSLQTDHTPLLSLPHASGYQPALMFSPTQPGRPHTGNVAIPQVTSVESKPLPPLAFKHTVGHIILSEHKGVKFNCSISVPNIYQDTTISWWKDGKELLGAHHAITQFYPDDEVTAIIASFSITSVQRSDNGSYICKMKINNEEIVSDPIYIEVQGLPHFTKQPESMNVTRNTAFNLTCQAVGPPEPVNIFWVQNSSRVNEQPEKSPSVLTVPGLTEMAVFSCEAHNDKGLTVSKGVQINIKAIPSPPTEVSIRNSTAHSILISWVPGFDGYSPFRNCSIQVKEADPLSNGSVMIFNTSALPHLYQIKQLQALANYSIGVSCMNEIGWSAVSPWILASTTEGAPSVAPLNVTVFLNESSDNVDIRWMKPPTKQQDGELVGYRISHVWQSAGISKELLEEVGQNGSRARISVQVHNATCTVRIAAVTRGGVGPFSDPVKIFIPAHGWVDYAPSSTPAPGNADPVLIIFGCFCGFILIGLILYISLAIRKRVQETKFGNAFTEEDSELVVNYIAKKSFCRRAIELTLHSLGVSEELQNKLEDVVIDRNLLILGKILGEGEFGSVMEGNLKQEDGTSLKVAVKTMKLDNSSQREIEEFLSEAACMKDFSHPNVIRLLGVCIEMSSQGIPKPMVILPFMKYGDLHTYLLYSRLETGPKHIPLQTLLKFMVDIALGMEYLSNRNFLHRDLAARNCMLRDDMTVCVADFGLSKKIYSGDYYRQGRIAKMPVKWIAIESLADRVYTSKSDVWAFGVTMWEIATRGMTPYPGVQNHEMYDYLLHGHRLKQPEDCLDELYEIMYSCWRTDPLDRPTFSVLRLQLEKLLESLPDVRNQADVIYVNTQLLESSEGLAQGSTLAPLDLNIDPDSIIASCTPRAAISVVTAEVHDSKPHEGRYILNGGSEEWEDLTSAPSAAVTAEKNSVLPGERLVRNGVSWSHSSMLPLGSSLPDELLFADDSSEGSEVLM
Description: Inhibition of Mer. Summed up:
as §1

The target of assay [9] is T3, Tyrosine-protein kinase receptor TYRO3 (Homo sapiens, UniProt Q06418).
T3 sequence (Q06418 whole entry): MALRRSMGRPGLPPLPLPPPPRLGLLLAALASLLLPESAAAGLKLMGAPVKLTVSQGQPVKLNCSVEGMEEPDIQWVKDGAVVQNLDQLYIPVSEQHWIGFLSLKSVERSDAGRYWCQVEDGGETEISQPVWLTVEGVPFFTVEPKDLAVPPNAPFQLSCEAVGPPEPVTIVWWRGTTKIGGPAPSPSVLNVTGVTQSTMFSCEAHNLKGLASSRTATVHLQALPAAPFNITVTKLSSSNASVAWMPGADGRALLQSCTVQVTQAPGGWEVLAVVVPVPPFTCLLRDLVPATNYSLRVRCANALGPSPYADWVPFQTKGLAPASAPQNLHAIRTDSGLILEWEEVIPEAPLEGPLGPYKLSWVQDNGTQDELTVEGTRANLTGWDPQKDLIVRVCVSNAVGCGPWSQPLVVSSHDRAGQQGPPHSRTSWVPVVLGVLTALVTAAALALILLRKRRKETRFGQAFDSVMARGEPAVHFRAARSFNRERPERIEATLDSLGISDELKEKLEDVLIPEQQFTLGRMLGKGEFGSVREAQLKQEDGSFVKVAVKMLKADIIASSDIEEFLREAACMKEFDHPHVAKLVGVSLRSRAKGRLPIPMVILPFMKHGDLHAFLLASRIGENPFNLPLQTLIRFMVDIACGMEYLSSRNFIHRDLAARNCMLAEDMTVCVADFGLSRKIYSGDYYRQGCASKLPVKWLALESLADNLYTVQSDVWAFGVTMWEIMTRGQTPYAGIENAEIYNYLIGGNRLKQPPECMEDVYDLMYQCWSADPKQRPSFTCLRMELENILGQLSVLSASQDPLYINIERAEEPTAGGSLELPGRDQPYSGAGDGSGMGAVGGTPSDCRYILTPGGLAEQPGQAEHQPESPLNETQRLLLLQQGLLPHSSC
Put plainly: Inhibition of TYRO3. The method, boiled down:
as §1

The target of assay [10] is T4, Tyrosine-protein kinase receptor UFO (Homo sapiens, UniProt P30530).
T4 sequence (P30530 whole entry): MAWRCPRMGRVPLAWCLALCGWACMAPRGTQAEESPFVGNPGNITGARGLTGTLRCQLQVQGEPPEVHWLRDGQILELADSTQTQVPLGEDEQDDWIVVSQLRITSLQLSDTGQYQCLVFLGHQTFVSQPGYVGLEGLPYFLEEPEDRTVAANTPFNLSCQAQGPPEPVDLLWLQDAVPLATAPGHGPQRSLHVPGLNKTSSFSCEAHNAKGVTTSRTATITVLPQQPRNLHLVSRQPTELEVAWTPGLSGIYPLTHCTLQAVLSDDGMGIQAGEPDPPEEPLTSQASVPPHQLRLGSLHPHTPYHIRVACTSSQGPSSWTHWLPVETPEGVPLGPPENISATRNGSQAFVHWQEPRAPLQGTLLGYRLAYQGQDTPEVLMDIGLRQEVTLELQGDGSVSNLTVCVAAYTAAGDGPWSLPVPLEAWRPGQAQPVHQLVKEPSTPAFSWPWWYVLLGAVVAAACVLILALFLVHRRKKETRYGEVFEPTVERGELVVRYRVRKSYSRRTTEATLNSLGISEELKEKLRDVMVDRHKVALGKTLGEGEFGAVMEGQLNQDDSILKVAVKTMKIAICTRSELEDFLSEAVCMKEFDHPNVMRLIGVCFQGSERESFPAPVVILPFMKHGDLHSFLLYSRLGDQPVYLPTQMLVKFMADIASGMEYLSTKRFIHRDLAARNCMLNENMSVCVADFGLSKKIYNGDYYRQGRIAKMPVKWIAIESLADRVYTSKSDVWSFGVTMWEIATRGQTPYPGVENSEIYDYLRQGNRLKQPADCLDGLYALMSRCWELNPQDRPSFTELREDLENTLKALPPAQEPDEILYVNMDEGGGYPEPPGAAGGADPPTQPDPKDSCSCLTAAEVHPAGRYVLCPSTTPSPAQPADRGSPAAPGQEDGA
Put plainly: Inhibition of Axl. The method, boiled down: as §1

In assay [11] the target is Vascular endothelial growth factor receptor 2 (Homo sapiens, UniProt P35968). Description: Inhibition of KDR. Summed up: as §1
The target in assay [12] is Epidermal growth factor receptor (Homo sapiens, UniProt P00533). Put plainly: Inhibition of EGFR. The method, boiled down:
as §1

Assay [13] addresses Fibroblast growth factor receptor 1 (Homo sapiens, UniProt P11362). Put plainly: Inhibition of FGFR1. The method, boiled down: as §1
The target in assay [14] is Platelet-derived growth factor receptor (Homo sapiens, UniProt P09619+P16234). Put plainly: Inhibition of PDGFR. The format is protein-complex assay. Summed up:
as §1

The target of assay [15] is Vascular endothelial growth factor receptor 1 (Homo sapiens, UniProt P17948). Put plainly: Inhibition of FLT1. Summed up:
as §1

Assay [16] deals with Tyrosine-protein kinase ABL1 (Homo sapiens, UniProt P00519). Description: Inhibition of ABL. Summed up: as §1
Assay [17] addresses Ephrin type-A receptor 2 (Homo sapiens, UniProt P29317). Put plainly: Inhibition of EPHA2. Summed up: as §1
Assay [18] concerns the target Receptor tyrosine-protein kinase erbB-2 (Homo sapiens, UniProt P04626). Description: Inhibition of ERBB2. Summed up:
as §1

For assay [19], the target named is Receptor tyrosine-protein kinase erbB-4 (Homo sapiens, UniProt Q15303). Description: Inhibition of ERBB4. Summed up:
as §1

For assay [20], the target named is T1, Hepatocyte growth factor receptor. Put plainly: Inhibition of c-Met at 10 uM incubated for 60 mins by spectrophotometry. The method, boiled down:
as §1

T1 sequence (P08581 whole entry): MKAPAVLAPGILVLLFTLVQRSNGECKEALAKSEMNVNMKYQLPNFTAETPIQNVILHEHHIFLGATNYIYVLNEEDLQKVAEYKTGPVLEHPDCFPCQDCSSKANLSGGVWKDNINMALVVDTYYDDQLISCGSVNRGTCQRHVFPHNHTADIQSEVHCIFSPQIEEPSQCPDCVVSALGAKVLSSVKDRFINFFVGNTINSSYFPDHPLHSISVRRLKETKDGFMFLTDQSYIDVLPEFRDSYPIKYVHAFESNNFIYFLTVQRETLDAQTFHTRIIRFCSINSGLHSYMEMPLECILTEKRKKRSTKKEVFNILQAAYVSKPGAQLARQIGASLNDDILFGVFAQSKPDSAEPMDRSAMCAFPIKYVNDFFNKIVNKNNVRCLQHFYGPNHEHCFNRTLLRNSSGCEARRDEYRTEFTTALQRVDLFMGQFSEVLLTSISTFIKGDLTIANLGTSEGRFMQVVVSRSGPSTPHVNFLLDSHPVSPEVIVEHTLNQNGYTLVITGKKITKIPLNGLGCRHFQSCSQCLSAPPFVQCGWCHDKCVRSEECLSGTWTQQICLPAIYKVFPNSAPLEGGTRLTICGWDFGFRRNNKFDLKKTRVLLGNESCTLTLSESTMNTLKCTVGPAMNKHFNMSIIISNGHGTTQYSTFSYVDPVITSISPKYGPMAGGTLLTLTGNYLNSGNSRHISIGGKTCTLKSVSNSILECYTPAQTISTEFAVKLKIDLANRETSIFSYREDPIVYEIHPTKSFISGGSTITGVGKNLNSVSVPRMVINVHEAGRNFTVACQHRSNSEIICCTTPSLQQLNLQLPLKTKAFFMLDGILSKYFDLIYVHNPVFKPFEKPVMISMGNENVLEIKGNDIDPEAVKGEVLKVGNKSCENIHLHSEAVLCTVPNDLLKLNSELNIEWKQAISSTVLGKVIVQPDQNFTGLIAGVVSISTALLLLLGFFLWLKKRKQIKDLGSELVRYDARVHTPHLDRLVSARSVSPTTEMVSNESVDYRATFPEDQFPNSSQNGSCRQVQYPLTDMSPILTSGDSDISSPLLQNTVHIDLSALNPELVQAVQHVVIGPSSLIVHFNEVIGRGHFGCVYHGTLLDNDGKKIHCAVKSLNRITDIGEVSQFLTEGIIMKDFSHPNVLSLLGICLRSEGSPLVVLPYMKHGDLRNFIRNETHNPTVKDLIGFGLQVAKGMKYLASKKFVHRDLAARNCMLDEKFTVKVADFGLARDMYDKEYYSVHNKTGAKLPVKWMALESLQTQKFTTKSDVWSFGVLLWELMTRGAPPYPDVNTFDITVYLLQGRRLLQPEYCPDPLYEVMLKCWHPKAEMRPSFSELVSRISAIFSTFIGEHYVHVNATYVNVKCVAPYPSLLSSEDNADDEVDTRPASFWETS
Chain of Ephrin type-A receptor 2 (P29317 whole entry): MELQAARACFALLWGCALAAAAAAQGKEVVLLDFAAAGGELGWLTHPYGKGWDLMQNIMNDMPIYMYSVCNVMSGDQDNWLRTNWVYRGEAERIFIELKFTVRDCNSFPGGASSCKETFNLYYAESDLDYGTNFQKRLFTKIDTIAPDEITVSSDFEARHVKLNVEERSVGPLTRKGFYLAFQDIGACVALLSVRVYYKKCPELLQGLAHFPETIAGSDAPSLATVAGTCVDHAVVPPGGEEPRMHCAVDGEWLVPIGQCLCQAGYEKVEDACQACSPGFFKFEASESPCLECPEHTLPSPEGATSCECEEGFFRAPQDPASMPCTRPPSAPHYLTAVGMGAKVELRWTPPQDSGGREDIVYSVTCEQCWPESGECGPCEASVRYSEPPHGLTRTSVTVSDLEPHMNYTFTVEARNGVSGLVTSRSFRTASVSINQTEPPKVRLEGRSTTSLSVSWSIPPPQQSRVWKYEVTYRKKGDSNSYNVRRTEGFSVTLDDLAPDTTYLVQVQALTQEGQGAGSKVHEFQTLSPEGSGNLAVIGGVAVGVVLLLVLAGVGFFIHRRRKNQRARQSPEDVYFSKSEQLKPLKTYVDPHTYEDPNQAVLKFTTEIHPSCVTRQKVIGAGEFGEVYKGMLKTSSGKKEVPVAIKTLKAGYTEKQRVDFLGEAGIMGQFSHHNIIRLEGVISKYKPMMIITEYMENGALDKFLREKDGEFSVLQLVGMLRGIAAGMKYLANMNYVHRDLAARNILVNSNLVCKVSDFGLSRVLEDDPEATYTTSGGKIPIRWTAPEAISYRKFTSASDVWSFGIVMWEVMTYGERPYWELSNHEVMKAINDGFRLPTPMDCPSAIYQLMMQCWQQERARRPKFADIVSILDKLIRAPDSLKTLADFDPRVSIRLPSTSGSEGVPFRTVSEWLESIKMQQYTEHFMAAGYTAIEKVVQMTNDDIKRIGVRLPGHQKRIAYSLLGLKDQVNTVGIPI
Chain of Vascular endothelial growth factor receptor 1 (P17948 whole entry): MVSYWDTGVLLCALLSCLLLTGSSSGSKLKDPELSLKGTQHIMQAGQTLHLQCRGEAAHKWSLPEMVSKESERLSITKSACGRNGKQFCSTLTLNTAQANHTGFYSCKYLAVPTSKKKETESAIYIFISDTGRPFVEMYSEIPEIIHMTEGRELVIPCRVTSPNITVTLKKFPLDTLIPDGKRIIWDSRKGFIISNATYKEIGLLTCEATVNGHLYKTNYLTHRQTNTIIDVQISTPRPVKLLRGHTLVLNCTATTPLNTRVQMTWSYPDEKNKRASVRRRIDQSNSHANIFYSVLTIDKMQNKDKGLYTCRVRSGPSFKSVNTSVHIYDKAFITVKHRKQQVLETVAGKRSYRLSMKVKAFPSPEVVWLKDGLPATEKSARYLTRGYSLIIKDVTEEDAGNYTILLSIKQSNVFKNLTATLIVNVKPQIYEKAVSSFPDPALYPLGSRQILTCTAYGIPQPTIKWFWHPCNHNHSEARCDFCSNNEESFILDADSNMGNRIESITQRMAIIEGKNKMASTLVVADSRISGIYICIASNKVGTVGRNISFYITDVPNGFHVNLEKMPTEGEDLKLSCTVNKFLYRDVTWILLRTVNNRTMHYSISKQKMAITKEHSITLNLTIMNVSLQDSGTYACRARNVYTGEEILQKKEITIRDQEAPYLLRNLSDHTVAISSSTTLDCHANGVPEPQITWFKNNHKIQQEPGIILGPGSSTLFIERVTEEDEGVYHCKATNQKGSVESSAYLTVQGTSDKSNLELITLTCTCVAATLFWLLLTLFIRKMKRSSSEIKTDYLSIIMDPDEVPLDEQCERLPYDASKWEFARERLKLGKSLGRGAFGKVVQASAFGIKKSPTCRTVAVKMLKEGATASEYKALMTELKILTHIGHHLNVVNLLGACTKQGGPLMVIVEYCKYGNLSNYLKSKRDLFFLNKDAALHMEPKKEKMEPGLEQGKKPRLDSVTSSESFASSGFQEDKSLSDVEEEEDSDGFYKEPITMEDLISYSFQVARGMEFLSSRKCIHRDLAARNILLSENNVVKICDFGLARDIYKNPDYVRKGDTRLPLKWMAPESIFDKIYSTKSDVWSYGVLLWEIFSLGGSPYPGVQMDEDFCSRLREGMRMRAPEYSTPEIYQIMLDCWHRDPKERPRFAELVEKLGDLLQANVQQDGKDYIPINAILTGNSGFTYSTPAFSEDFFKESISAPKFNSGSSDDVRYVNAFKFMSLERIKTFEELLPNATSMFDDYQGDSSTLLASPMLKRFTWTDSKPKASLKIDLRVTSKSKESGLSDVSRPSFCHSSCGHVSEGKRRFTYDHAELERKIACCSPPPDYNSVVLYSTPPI
Chain of Tyrosine-protein kinase ABL1 (P00519 whole entry): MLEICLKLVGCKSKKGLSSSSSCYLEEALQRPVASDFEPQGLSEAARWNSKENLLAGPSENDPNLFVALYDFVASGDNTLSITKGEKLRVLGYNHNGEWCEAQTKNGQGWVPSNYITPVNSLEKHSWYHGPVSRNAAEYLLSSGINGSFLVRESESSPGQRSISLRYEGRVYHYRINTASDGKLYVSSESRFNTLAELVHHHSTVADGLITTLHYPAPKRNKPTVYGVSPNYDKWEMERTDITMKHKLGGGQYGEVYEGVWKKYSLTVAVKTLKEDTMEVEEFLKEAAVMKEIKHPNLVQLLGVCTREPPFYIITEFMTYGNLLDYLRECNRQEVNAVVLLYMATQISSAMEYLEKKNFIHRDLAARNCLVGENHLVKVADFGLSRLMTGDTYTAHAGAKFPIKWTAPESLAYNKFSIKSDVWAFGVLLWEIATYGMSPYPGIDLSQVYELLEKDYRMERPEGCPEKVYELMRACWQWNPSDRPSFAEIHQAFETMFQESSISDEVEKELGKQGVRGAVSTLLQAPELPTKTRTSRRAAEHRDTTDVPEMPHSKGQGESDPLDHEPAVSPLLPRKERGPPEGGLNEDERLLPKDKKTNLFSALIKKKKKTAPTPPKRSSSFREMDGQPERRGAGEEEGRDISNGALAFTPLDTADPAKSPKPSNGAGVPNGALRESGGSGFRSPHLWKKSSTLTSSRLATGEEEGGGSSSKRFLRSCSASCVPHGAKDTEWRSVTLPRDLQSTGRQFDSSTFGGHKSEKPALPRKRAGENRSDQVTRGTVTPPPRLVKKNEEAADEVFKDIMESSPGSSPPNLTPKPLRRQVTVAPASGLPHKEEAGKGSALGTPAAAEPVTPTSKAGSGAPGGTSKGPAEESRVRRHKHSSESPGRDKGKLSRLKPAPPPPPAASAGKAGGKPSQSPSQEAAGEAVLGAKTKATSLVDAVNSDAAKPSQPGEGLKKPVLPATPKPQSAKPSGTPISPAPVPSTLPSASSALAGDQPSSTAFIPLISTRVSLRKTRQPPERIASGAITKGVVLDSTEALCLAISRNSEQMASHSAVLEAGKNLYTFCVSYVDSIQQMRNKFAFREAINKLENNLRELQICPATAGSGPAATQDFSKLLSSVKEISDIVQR

With `C[C@@H](NC(=O)c1cc(-c2cnn(C3CCOCC3)c2)cnc1N)c1c(Cl)ccc(F)c1Cl`, in assay [1], the inhibition was 27.6%.
In assay [2], `Cn1cc(-c2cnc(N)c(C(=O)NCc3c(F)ccc(Cl)c3Cl)c2)cn1` came in with an IC50 of 12.7 µM.
The compound `CC(NC(=O)c1cc(-c2cnn(C)c2)cnc1N)c1c(Cl)ccc(F)c1Cl` (stereo not given) displayed an IC50 in assay [2] greater than 50 µM.
Take `C[C@H](NC(=O)c1cc(-c2cnn(C3CCOCC3)c2)cnc1N)c1c(Cl)ccc(F)c1Cl`: the IC50 in [3] is 0.022 µM; in [2] it was 1.22 µM; in [7] it was 8.26 µM; in assay [8] it was greater than 10 µM; in assay [9], greater than 10 µM; in assay [10] it was greater than 10 µM. For the same compound, the IC50 in [11] is greater than 10 µM; in [12] it was greater than 10 µM; in assay [13] it was 3.48 µM; in [14], greater than 10 µM; in assay [15], 8.16 µM; in assay [16], 4.99 µM. The figures for the IC50 in assay [17], in assay [18] and in [19] were 6.18 µM, greater than 10 µM and greater than 10 µM, respectively. Moreover, the inhibition result in assay [4] is “Dose-dependent effect”. The inhibition result in assay [5] and in [6] was “Active” in each case.
As to `CC(NC(=O)c1cc(-c2ccc3c(c2)CC(=O)N3)cnc1N)c1c(Cl)ccc(F)c1Cl` (stereo not given), the IC50 in assay [2] is 17.8 µM.
Compound `CC(NC(=O)c1cc(-c2cnn(C3CCNCC3)c2)cnc1N)c1c(Cl)ccc(F)c1Cl` (stereo not given) gave an IC50 in assay [2] of 1.46 µM.
With `CN(Cc1c(F)ccc(Cl)c1F)C(=O)c1cc(-c2cnn(C)c2)cnc1N`, the inhibition in [1] is 10.9%.
In turn, `C[C@@H](Oc1cc(-c2cnn(C3CCNCC3)c2)cnc1N)c1c(Cl)ccc(F)c1Cl` [CRIZOTINIB] had an IC50 in assay [2] of 0.053 µM.
On to `CN(Cc1c(F)ccc(F)c1Cl)C(=O)c1cc(-c2cnn(C)c2)cnc1N`, for which, in assay [1], the inhibition came to 18.1%.
With `Cn1cc(-c2cnc(N)c(C(=O)NCc3c(F)ccc(F)c3Cl)c2)cn1`, the IC50 in assay [2] is 6.9 µM.
On to `Cn1cc(-c2cnc(N)c(C(=O)NCc3ccc(F)c(F)c3)c2)cn1`, for which the IC50 in [2] came out at 14.6 µM.
With `Cn1cc(-c2cnc(N)c(C(=O)NCc3cc(F)ccc3F)c2)cn1`, the IC50 in [2] was 15 µM.
On to `CC(NC(=O)c1cc(-c2cnn(C3CCOCC3)c2)cnc1N)c1c(Cl)ccc(F)c1Cl` (racemic), for which the IC50 worked out at 0.099 µM in assay [3] and 3.49 µM in assay [2].
Consider `CC(NC(=O)c1cc(-c2ccc(OCC(=O)N3CCOCC3)cc2)cnc1N)c1c(Cl)ccc(F)c1Cl` (stereo not given), for which it took 6.05 µM to reach half-maximal inhibition in assay [2] (IC50).
`CC(c1c(Cl)ccc(F)c1Cl)n1cnc2ncc(-c3cnn(C4CCN(C(=O)OC(C)(C)C)CC4)c3)cc2c1=O` (stereo not given) showed an inhibition in [20] of 28.9%.
Take `CN(Cc1c(F)ccc(Cl)c1Cl)C(=O)c1cc(-c2cnn(C)c2)cnc1N`: the inhibition in [1] is 13.1%.
For `CC(c1c(Cl)ccc(F)c1Cl)n1cnc2ncc(-c3cnn(C4CCNCC4)c3)cc2c1=O` (stereo not given), in assay [20], the inhibition was determined as 34.1%.
